# Hits are enriched below; roughly 4.5% of the tested compounds scored in any of these assays.
# TAAR1 antagonist = human TAAR1 antagonists, primary screen, Fluo-8 calcium fluorescence, CHO RD-HGA16 cells; Trace amine-associated receptor 1 (Homo sapiens), Q96RJ0; antagonist; inhibition, % at 3 µM; hit rate 1.5% among 360,000;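 active = inhibition above a per-plate cutoff, the mean inhibition of test compounds on that plate plus 3 SD, cut at about 49% in these data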
# Target sequence (Q96RJ0 whole entry, looked up): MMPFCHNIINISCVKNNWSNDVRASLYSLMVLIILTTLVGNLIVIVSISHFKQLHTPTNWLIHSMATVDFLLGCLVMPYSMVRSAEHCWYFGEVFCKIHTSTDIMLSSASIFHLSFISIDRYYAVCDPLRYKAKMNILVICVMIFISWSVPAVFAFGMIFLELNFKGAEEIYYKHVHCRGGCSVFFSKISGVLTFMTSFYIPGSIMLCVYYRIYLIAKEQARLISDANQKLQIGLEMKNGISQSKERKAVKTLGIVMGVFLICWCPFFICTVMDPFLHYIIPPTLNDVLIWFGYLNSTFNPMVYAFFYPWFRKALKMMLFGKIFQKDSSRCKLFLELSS
#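 test system = CHO RD-HGA16 cells bearing hTAAR1 | replication = singlicate | controls = DMSO-only wells and EC80 β-PEA-stimulated wells | reagent = EC80 β-phenethylamine stimulus | read-out basis = percent inhibition of PEA-evoked calcium signal, max/basal emission ratio | schedule = seeding 17-24 h prior, 75-min 37 °C, 30-min RT dye loading | signal = kinetic Fluo-8 calcium fluorescence measurement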
# OX1R antag-1 = OX1R (HCRTR1) antagonists, primary screen, fluorescence, CHO/OX1R cells, Fluo-8 calcium, orexin A | Orexin/Hypocretin receptor type 1 (Homo sapiens), O43613 | Fluo-8 calcium fluorescence | inhibition, % at 5 µM | hit rate 0.43% among 330,000 | AID 434989, 2010;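 active = inhibition above its plate's threshold, mean inhibition of all tested compounds on the plate plus 3 SD, cut at about 37% in these data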
# CHO parental Ca = ATP-evoked calcium signal inhibitors, parental CHO, primary screen, counter-screen for OX1R antagonist project, cell-based, fluorescence, Fluo-8 calcium dye; parental CHO-K1, ATP-induced calcium, Fluo-8 fluorescence; hit rate 0.63% among 330,000; inhibition, % at 5.6 µM;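 active = inhibition above that plate's mean sample inhibition plus 3 SD, cut at about 26% in these data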
#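 Assay system – parental CHO cells · Reagent – ATP stimulus · Detection – intracellular calcium via Fluo-8 no-wash fluorescent dye · Evaluation – percent inhibition of ATP-evoked calcium rise, normalized to controls · Controls – ATP wells versus no-ATP DMSO wells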
# OX1R antag-2 = antagonists of human orexin 1 receptor (OX1R) | Orexin/Hypocretin receptor type 1 (Homo sapiens), O43613 | OX1R-expressing cells, FRET antagonist read-out | inhibition, % at 6.6 µM | hit rate 1.8% among 330,000; in the data active = inhibition mostly above about 38%, no sharp cut-off; inactive = mostly below about 40%
# GPR7 antagonist = GPR7 receptor antagonists, primary screen, cell-based, fluorescence, single concentration. inhibition, % at 4.4 µM. GPR7-expressing cells, fluorescence antagonist assay. Neuropeptides B/W receptor type 1 (Homo sapiens), P48145. hit rate 1.1% among 290,000; in the data active = inhibition above about 16%, passing the limit was not always enough;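 note: cells stimulated with the agonist NPW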
# Target sequence (P48145 whole entry, looked up): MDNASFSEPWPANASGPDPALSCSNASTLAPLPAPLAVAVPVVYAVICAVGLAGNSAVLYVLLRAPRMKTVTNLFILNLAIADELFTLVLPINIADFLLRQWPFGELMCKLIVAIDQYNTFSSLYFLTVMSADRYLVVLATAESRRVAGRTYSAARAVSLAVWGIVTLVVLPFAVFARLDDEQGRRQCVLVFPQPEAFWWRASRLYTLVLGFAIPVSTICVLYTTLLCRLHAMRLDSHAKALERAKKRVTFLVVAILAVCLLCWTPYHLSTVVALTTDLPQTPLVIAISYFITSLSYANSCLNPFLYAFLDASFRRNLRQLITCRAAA
# TAAR1 ag = human TAAR1 agonists, primary screen, Fluo-8 calcium fluorescence, CHO RD-HGA16 cells; hit rate 0.99% among 360,000; vehicle wells 0%, saturating PEA agonist 100%; activation, % at 3 µM; AID 624467, 2012; Trace amine-associated receptor 1 (Homo sapiens), Q96RJ0;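 active = activation above the mean activation of all test compounds in the run plus 3 SD, cut at about 38% in these data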
#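 Assay system – CHO-derived RD-HGA16 cells with stable Gα16 and human TAAR1 · Compound dosing – one-point dosing at 3 µM (nominal) · Incubation – 17-24 h seeding, 75 min 37 °C dye, 30 min RT · Measured by – kinetic Fluo-8 calcium fluorescence · Control set – DMSO vehicle as 0%, PEA at EC100 as 100% · Repeats – single well for each compound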
# Hits are given with their value; n = inactive; x = no result given; ! = not active in a repeat.
SMILES,TAAR1 antagonist,OX1R antag-1,CHO parental Ca,OX1R antag-2,GPR7 antagonist,TAAR1 ag
Oc1ccc(O)c(Cc2nc3ccccc3s2)c1,n,n,n,n,32.9,n
Cc1ccc(C)c(S(=O)(=O)N2CCCC2CNC(=O)c2ccc([N+](=O)[O-])cc2)c1 (centres undefined),n,n,n,54,x,n
Cc1c(C(=O)NCc2ccc(F)cc2)sc(=O)n1Cc1ccc(C(=O)c2ccccc2)cc1,54,x,x,x,x,n
CCN=C(Nc1ccc2c(c1)OCO2)SC1CC(=O)N(c2ccc(OC)cc2)C1=O (centres undefined),50,n,n,n,n,n
CCCC(=O)c1ccc(N2CCN(C(=O)c3ccccc3Br)CC2)c(F)c1,n,n,52,n,n,n
c1ccc(CN(Cc2cccs2)C(c2cccs2)c2nnnn2C2CCCC2)cc1 (centres undefined),n,n,34,n,n,n
COc1ccccc1N(C(=O)CN1C(=O)c2ccccc2S1(=O)=O)C(C(=O)NCC1CCCO1)c1ccc(F)cc1 (centres undefined),n,n,n,n,n,n
COC(=O)COc1c(/C=C\c2nc(O)c([N+](=O)[O-])c(=O)[nH]2)cccc1OC,n,n,n,n,n,n
COc1ccc(C2=Nc3ccccc3NC(=O)C2N(CCc2ccccc2)C(=O)c2cccs2)cc1 (centres undefined),n,x,x,x,x,44
COc1cc(-c2cc(NC(C)=O)c3ncc(-c4ccc(F)cc4)n3c2)cc(OC)c1OC,52,x,x,x,x,n
COC(=O)/C=C1\SC(N2CCOCC2)=C(c2ccc(OC)cc2)C1=O,n,n,n,70,n,n
CCCCC(=O)NC(N1CCCCC1)C(Cl)(Cl)Cl (centres undefined),n,n,n,n,n,n
CCOC(=O)c1c(C)[nH]c(C)c1C(=O)COC(=O)c1ccc(S(=O)(=O)C(F)F)cc1,n,n,n,n,x,n
COc1ccc(C2=NN(C(=O)CSc3nc4ccccc4s3)C(c3ccc(OC)cc3)C2)cc1 (centres undefined),n,n,n,n,n,n
Cc1cccc(N2C(=O)c3cccc(Oc4ccc(Cl)cc4)c3C2=O)c1,n,n,n,n,n,38
CCOc1ccc(S(=O)(=O)N2CCN(C(=O)C3CCC3)CC2)cc1,n,n,n,n,x,n
COc1ccc2c(C)cc(SCC(=O)NC3CCCC3)nc2c1,n,n,n,n,x,n
COc1ccc2cc3[n+](cc2c1OC)CCc1cc2c(cc1-3)OCO2,n,n,n,55.0!,n,n
Cc1nnc(NC(=O)c2oc3ccccc3c2C)s1,n,n,n,n,n,n
O=C(Nc1ccc(F)cc1)c1nc(S(=O)(=O)Cc2ccccc2)ncc1Cl,n,n,n,n,n,n
CCOc1ccc(N(C)c2ccc(/C=C3/SC(=S)NC3=O)cc2)cc1,59,33,26,n,n,n
O=C(CNC(=O)c1cc(Cl)cc([N+](=O)[O-])c1)NC1CC1,n,n,n,48,x,n
COc1cc(/C=C/c2ccc3cccc(OC)c3n2)c(OC(C)=O)c([N+](=O)[O-])c1,49,n,n,59,n,n
CN(CCCC(=O)NCc1ccco1)S(=O)(=O)c1ccccc1,n,n,n,n,16,n
Cn1/c(=N\NC(=O)c2ccccc2Cl)sc2ccccc21,n,n,n,n,n,n
SMILES,TAAR1 antagonist,OX1R antag-1,CHO parental Ca,OX1R antag-2,GPR7 antagonist,TAAR1 ag
O=C1c2cc(S(=O)(=O)NCCCO)ccc2-c2ccc(S(=O)(=O)NCCCO)cc21,n,n,n,54,n,n
CCOC(=O)c1sc(NC(=O)c2cccc(S(=O)(=O)N3CCN(C)CC3)c2)cc1C,n,n,n,n,n,n
Nc1ccc2c3c(cccc13)-c1ccccc1-2,72,x,x,x,x,82
CC(C)CCC1(CCO)C(=O)N=C(N)NC1=O (centres undefined),n,x,x,x,x,n
C#CCOCCOCCOCCNc1nc(N2CCN(C(=O)CCCCCCCCCCNC(=O)[C@H]([C@@H](C)CC)n3cc(CCCCCN)nn3)CC2)nc(N2CCN(C(=O)CCCCCCCCCCNC(=O)[C@@H]([C@H](C)O)n3cc(C)nn3)CC2)n1,x,n,n,n,x,x
Cc1nc(N2CCC(C)CC2)c2c(C)c(C(=O)Nc3ccc(C(F)(F)F)cc3)sc2n1,n,n,n,n,n,n
COC(=O)[C@]12CCCCC=C1N(Cc1cccc3ccccc13)C(=O)[C@H](CC(=O)NCCC(C)C)C2,62,x,x,x,x,n
CC(=O)c1ccc(Sc2nnc(C)s2)c([N+](=O)[O-])c1,n,n,n,62.6,n,n
O=C1NC(c2cccc3ccccc23)Nc2ccc(Cl)cc21 (centres undefined),n,x,x,x,x,n
CN(C)CCCN(C(=O)c1ccc2c(c1)CCCC2)c1nc2cc3c(cc2s1)OCO3,n,n,n,n,n,41.0
O=C(OCCCN=C1NS(=O)(=O)c2ccccc21)c1ccc([N+](=O)[O-])cc1,n,n,n,50.9,n,n
Cn1cc(C(=O)N/N=C/c2cccc([N+](=O)[O-])c2)c2ccccc21,n,n,n,43,n,n
Cc1c(C(=O)Nc2ccc3c(c2)OCO3)oc2ccccc12,n,n,n,73,n,n
Cc1cccc(-n2c3nc(=O)[nH]c(=O)c-3cc3c(C)nn(-c4ccccc4)c32)c1C,n,n,n,n,n,n
Cc1cc(C)n(Cc2ccc(NC(=O)c3ccc(COc4ccccc4Br)cc3)cc2)n1,49,n,n,n,n,n
O=C1C=C(c2cccc3c2Oc2ccccc2S3)C[C@@H](c2ccc3c(c2)OCO3)C1,n,x,x,x,x,n
CCOC(=O)c1cc(-c2ccc(OC)cc2)nc2c1c(C)nn2CCC#N,n,n,n,n,19,n
COCCNC(=O)COC(=O)/C=C/c1cnc2ccccc2n1,n,n,n,48,n,n
CCN(CC)S(=O)(=O)c1cccc(NC(=O)COc2ncnc3sccc23)c1,n,n,n,n,n,n
COc1cccc(CNC(=O)[C@H]2CCCN2C(=O)[C@H]2CCCN2C(=O)c2ccccc2)c1,n,x,x,x,x,n
CC1CCN(CCCNC(=O)C2CCN(S(=O)(=O)N3CCC4(CC3)OCCO4)CC2)CC1,n,n,n,n,n,n
CC1C(=O)N(Cc2cn(CCC3OCCCO3)nn2)CCS(=O)(=O)N1Cc1ccc(-c2ccc(Cl)c(Cl)c2)cc1 (centres undefined),69,x,x,x,x,n
O=C(Cn1ccn(-c2ccc(F)c(F)c2)c(=O)c1=O)NCCc1ccccc1,n,n,n,n,n,n
CC(C)(C)c1ccc(NC(=O)COc2ccc(-n3ccnc3)cc2)cc1,57,62,44,n,n,n
O=C(O)c1cccc(NC(=O)c2ccc(Cl)c(S(=O)(=O)N3CCCCCC3)c2)c1,n,n,n,n,n,n
N#Cc1cc(-c2ccccc2)oc1NC(=O)c1ccco1,n,n,n,n,n,n
COc1ccc(CCNCc2cc(C)n(-c3ccc(OC)cc3)c2C)cc1,n,n,n,n,n,44.7
